Each compound was assayed on Rattus norvegicus (assay: Antihypertensive activity against methyl prednisolone acetate-induced hypertension in albino rat assessed as reduction in mean arterial pressure at 14 mg/kg, ip after 1 hr by tail-cuff method). Conditions: route intraperitoneal.
Type: functional, Artery
Set-up: scale not given: the % may be the effect or the level left
In short: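 Albino rats of 200–250 g were trained in a restrainer for 10 min daily for 1 week. Hypertension was induced by s.c. methyl prednisolone acetate at 20 mg/kg/wk for 2 weeks, with an untreated control group kept alongside. Drug was given i.p. and mean arterial BP was read 1 h later in conscious rats by CODA tail-cuff. Results are mean ± SEM, compared with the hypertensive control by ANOVA and Dunnett test.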
`CC(C)NCC(O)COc1cccc2ccccc12` (configuration not stated) [PROPRANOLOL] showed an Activity of 41.4%.

These compounds were tested on Rattus norvegicus (assay: Antihypertensive activity against methyl prednisolone acetate-induced hypertension in albino rat assessed as reduction in mean arterial pressure at 20 mg/kg, ip after 1 hr by tail-cuff method). Conditions: route intraperitoneal.
Type: functional, Artery
Set-up: scale not given: the % may be the effect or the level left
In short: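 Rats were albino, 200–250 g, and restrainer-trained for 10 min/day over 1 week. They were made hypertensive with s.c. methyl prednisolone acetate at 20 mg/kg/wk for 2 weeks. Each compound was suspended in 1% CMC and given i.p. at 20 mg/kg. Mean arterial BP was measured 1 h after dosing in conscious animals by CODA tail-cuff. Data are mean ± SEM, analysed by ANOVA and Dunnett test against the hypertensive control.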
Compound `O=C1CCC(c2ccccc2)=NN1c1n[nH]c(=S)n1-c1ccccc1` has an Activity of 30.01%.
Compound `O=C1CCC(c2ccccc2)=NN1c1n[nH]c(=S)n1-c1ccc(Cl)cc1` has an Activity of 24.84%.
`Cc1ccc(-n2c(N3N=C(c4ccccc4)CCC3=O)n[nH]c2=S)cc1` was tested, and the Activity was 38.83%.
`Cc1ccc(C2=NN(c3n[nH]c(=S)n3-c3ccccc3)C(=O)CC2)cc1` was tested, and the Activity was 27.3%.
In the case of `Cc1ccc(C2=NN(c3n[nH]c(=S)n3-c3ccc(Cl)cc3)C(=O)CC2)cc1`, the Activity is reported as 41.84%.
`Cc1ccc(C2=NN(c3n[nH]c(=S)n3-c3ccc(C)cc3)C(=O)CC2)cc1` gave an Activity of 31.25%.
In the case of `COc1ccc(C2=NN(c3n[nH]c(=S)n3-c3ccccc3)C(=O)CC2)cc1`, the Activity is reported as 32.48%.
`COc1ccc(C2=NN(c3n[nH]c(=S)n3-c3ccc(Cl)cc3)C(=O)CC2)cc1` was tested, and the Activity was 16.09%.
For `COc1ccc(C2=NN(c3n[nH]c(=S)n3-c3ccc(C)cc3)C(=O)CC2)cc1`, the Activity was 40.98%.
Work on `CCc1ccc(C2=NN(c3n[nH]c(=S)n3-c3ccccc3)C(=O)CC2)cc1` yielded an Activity of 38.88%.
`CCc1ccc(C2=NN(c3n[nH]c(=S)n3-c3ccc(Cl)cc3)C(=O)CC2)cc1` gave an Activity of 42.11%.
`CCc1ccc(C2=NN(c3n[nH]c(=S)n3-c3ccc(C)cc3)C(=O)CC2)cc1` showed an Activity of 32.97%.
For `CC(C)Cc1ccc(C2=NN(c3n[nH]c(=S)n3-c3ccccc3)C(=O)CC2)cc1`, the Activity was 30.51%.
In the case of `CC(C)Cc1ccc(C2=NN(c3n[nH]c(=S)n3-c3ccc(Cl)cc3)C(=O)CC2)cc1`, the Activity is reported as 15.85%.
`Cc1ccc(-n2c(N3N=C(c4ccc(CC(C)C)cc4)CCC3=O)n[nH]c2=S)cc1` showed an Activity of 12.5%.
Work on `O=C1CCC(c2ccc(-c3ccccc3)cc2)=NN1c1n[nH]c(=S)n1-c1ccccc1` yielded an Activity of 10.67%.
Compound `O=C1CCC(c2ccc(-c3ccccc3)cc2)=NN1c1n[nH]c(=S)n1-c1ccc(Cl)cc1` has an Activity of 14.37%.
Compound `Cc1ccc(-n2c(N3N=C(c4ccc(-c5ccccc5)cc4)CCC3=O)n[nH]c2=S)cc1` has an Activity of 13.13%.
For `O=C1CCC(c2ccc(Cl)cc2)=NN1c1n[nH]c(=S)n1-c1ccccc1`, the Activity was 12.52%.
Compound `O=C1CCC(c2ccc(Cl)cc2)=NN1c1n[nH]c(=S)n1-c1ccc(Cl)cc1` has an Activity of 11.29%.
Work on `Cc1ccc(-n2c(N3N=C(c4ccc(Cl)cc4)CCC3=O)n[nH]c2=S)cc1` yielded an Activity of 11.53%.

Source: ChEMBL document CHEMBL1667767, “Triazole incorporated pyridazinones as a new class of antihypertensive agents: design, synthesis and in vivo screening” (2011)
